Screening data (PubChem BioAssay)
beta cell repl: induces beta-cell replication in MIN6 cells | MIN6 cells proliferation, ATPlite luminescence, 48 h; cells starved in 0.2% serum; 100% = growth in 10% serum | proliferation, % at 10 µM | hit rate 0.29% among 330,000;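 active = compounds whose signal lies at least 3.5 SD above the mean of all wells on their plate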;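 also: 0% = DMSO-treated cells in low-serum medium and 100% = 10% serum control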
SKN-1 block: C. elegans SKN-1 inhibition. AID 624304. hit rate 0.49% among 360,000. inhibition, % at 21.8 µM. C. elegans VP596 Pgst-4::GFP/RFP ratio, acrylamide-induced, 24 h;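 active = interference check ratio from 0.5 to 1.5 plus GFP to RFP signal ratio inhibition reaching or exceeding a fixed threshold, cut at about 30% in these data, passing the limit was not always enough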
MsrA act: activators of bovine methionine sulfoxide reductase A; purified bovine MsrA, absorbance read-out; activation, % at 10.6 µM; hit rate 0.3% among 360,000; AID 602163; in the data active = activation above about 7.5%;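 also: 0% = vehicle and 100% = reference activator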
DAGLB inh: blocks human DAGLB lipase activity. HEK293T DAGLB membrane lysate, EnzChek fluorogenic substrate. inhibition, % at 5.17 µM. hit rate 0.059% among 340,000. AID 504411; in the data active = inhibition above about 34%;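 also: 0% = enzyme with vehicle and 100% = wells lacking enzyme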
Target sequence (Q8NCG7 whole entry, looked up): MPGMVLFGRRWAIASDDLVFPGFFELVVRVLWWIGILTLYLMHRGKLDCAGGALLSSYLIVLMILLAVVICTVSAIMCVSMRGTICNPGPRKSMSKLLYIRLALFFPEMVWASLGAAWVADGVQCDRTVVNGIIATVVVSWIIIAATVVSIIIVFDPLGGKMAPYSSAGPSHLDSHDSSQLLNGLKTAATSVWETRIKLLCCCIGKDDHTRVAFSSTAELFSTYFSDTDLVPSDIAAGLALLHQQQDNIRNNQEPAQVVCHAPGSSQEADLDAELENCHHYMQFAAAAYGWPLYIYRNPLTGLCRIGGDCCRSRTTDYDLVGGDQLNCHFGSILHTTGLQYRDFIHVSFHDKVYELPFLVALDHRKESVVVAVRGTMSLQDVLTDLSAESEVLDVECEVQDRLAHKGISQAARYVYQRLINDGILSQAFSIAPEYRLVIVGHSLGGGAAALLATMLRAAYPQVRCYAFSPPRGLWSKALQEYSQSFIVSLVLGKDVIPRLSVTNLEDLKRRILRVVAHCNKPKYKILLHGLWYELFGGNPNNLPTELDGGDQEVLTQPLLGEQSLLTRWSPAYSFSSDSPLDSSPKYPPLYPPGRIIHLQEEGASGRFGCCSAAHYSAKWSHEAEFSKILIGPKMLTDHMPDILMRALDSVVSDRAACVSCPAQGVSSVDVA
MsrA inhibitor: inhibits bovine methionine sulfoxide reductase A; inhibition, % at 15.5 µM; purified bovine MsrA, absorbance read-out; hit rate 0.75% among 360,000;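 also: 0% = vehicle wells with enzyme and 100% = reference inhibitor wells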
MT1-MMP act inh: MT1-MMP (human) activation inhibition; P50281; HT1080 RFP-PRO-GFP cells, GFP/RFP ratio fluorescence, overnight; percent of plate control window, DMSO zero; GFP/RFP ratio change, % at 20 µM; hit rate 0.061% among 360,000; AID 651647;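 active = GFP/RFP ratio change of at least 30% with cell ATP level not reduced by more than half and red fluorescence within 50% of control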
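Assay system: HT1080 cells carrying an RFP-PRO-GFP reporter | Dosing: Single dose of 20 µM compound, 1% DMSO final | Incubation: Cells overnight before dosing, compound overnight, 37 °C, 5% CO2 | Evaluation: GFP/RFP fluorescence ratio | Control set: DMSO and RFP-L50D-GFP cell wells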
MsrA inh confirm: confirmation of bovine MsrA inhibitors | inhibition, % at 15.5 µM | purified bovine MsrA, absorbance read-out | AID 651822 | shares compounds with MsrA inhibitor | hit rate 41% among 2,300;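 also: coupled to thioredoxin reductase with NADPH and selenocystamine and DMSO as substrate; 0% = vehicle only and 100% = full effect of reference inhibitor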
The depositor's hits bear a star; nt = no result given. Most compounds without a hit are left out; they make up all but 1.8% or so of the library. Rule as the data show it, unless noted: active = inhibition above about 4.5%; inactive = the rest.

SMILES | beta cell repl | SKN-1 block | MsrA act | DAGLB inh | MsrA inhibitor | MT1-MMP act inh | MsrA inh confirm
COCc1cc(N2CCN(C(=O)OC(C)(C)C)C[C@@H]2C)ccc1N1CC[C@H](O)C1 | nt | nt | nt | nt | -1 | nt | nt
CCc1cc2c(nc1CC)CCCN2S(=O)(=O)c1c(C)noc1C | nt | nt | nt | nt | 1 | nt | nt
COc1ccc(NC(=O)C2CC(=O)N/C(=N/N=C/c3ccco3)S2)cc1 (stereo not drawn) | 0 | 2 | -8 | nt | 5.1* | 3 | 5.1*
CN1/C(=C/C(=O)C2CCC2)Sc2ccccc21 | -4 | 10 | -4 | 0 | 8.3* | 11 | 5.9*
CSC1=C(C#N)C(=O)NC(c2ccccc2O)S1 (stereo not drawn) | 0 | 2 | -7 | -1 | 2 | -3 | nt
CC(C)(C)C(=O)Nc1sc2c(c1C#N)CCC2 | -3 | 4 | -4 | 2 | 5.9* | 0 | 4.7*
C=CCCC1CN(Cc2ccc(OC)cc2)S(=O)(=O)c2c(F)cccc2O1 (stereo not drawn) | nt | nt | nt | nt | -1 | nt | nt
COC(=O)C1=C(C)N(Cc2cccc(C(F)(F)F)c2)C(=NCc2ccccc2C(F)(F)F)NC1c1cccc(F)c1 (stereo not drawn) | nt | nt | nt | nt | -1 | nt | nt
COC(=O)[C@]12C[C@H](CC(=O)NCc3cccs3)C(=O)N(CCc3ccc(OC)c(OC)c3)C1=C[C@H](C(C)(C)C)O[C@@H]2C | nt | nt | nt | nt | 0 | nt | nt
C=CC(=O)N1CCCC(Nc2nc(Nc3ccc(N(C)C(=O)CC)cc3C)nc3nc[nH]c23)C1 (stereo not drawn) | 3 | 17 | -1 | 3 | -1 | 0 | nt
COC(=O)C1=C(C)N(Cc2cccc(C(F)(F)F)c2)C(=NCc2cc(OC)c(OC)c(OC)c2)NC1c1ccc(F)cc1 (stereo not drawn) | nt | nt | nt | nt | -3 | nt | nt
COc1ccccc1/C=C/C=N/NC(=O)Cc1cccs1 | 0 | -6 | 1 | -5 | 5.0* | -1 | 4
C=CCCC1CN(Cc2ccc(OC)cc2)S(=O)(=O)c2c(cccc2Sc2ccc(OC)c(OC)c2)O1 (stereo not drawn) | nt | nt | nt | nt | 1 | nt | nt
Cc1nn(-c2ccccc2)c(N)c1N=Nc1ccccc1 | nt | 11 | -6 | -1 | 5.3* | 1 | 2
Cc1ccccc1NC(=S)NCc1ccc2c(c1)cc(C)n2C | -7 | 24 | -7 | 3 | 1 | -5 | nt
CSc1nc(C)cc(Oc2ccc(OCC(N)=O)nn2)n1 | -3 | -12 | -3 | 1 | -1 | 1 | nt
COc1ccc(-c2cc(C(=O)NC3CC3)c3ccccc3n2)cc1 | -4 | 3 | -3 | 0 | 2 | 1 | nt
COc1ccc(C(=O)NCC(=O)OCCCOC(=O)CNC(=O)c2ccc(OC)c(OC)c2)cc1OC | 3 | -3 | -2 | -1 | 0 | 8 | nt
Cc1csc2ncc(C(=O)N3CCc4ccccc43)c(=O)n12 | -3 | -13 | -1 | -1 | 4 | 0 | nt
O=C(NCc1ccco1)c1sc2ccccc2c1Cl | -2 | 25 | 2 | -5 | 1 | -1 | nt
CC1(C)C=C(c2ccc(C=O)s2)CC(C)(C)N1C=O | -5 | 2 | -10 | 3 | 4.8* | 4 | 3
O=[N+]([O-])c1ccc(C2CCCC/C2=N/OCc2ccccc2F)c([N+](=O)[O-])c1 (stereo not drawn) | -4 | 18 | -3 | -12 | 9.2* | -8 | 6.9*
CC(Nc1cc(N2CCN(S(C)(=O)=O)CC2)ccc1[N+](=O)[O-])c1ccccc1 (stereo not drawn) | 0 | 8 | -3 | 6 | 24* | -1 | 20*
O=C(C(=O)N1CCN(C(=O)c2cccs2)CC1)c1cccc(C(F)(F)F)c1 | nt | nt | nt | nt | 0 | nt | nt
CCOc1ccc(C=NNc2ccc(S(=O)(=O)Nc3ccccc3C(=O)O)cc2[N+](=O)[O-])cc1 | -6 | -9 | -3 | 18 | nt | 18 | nt
SMILES | beta cell repl | SKN-1 block | MsrA act | DAGLB inh | MsrA inhibitor | MT1-MMP act inh | MsrA inh confirm
Cc1[nH]nc(Nc2ccc(Br)cc2)c1[N+](=O)[O-] | 0 | 17 | -3 | -3 | 5.4* | 1 | 3
NC(=O)CC(NC(=O)Cc1cccc2ccccc12)c1ccc(NC2CCCCCCC2)c([N+](=O)[O-])c1 (stereo not drawn) | -4 | -3 | -5 | 8 | 1 | -1 | nt
O=[N+]([O-])c1cccc(I)c1 | nt | nt | nt | nt | 0 | nt | nt
CC(/C=N/Nc1nc(N2CCCCC2)nc(N2CCCCC2)n1)=C\c1ccccc1 | -5 | 14 | -5 | -3 | 2 | -5 | nt
N#C/C(=C(/O)CN1CCOCC1)c1nc2ccccc2s1 | -3 | 4 | -14 | -5 | 4.8* | -2 | 4
O=C(c1cc(COc2ccc(F)cc2Cl)on1)N1CCCCCCC1 | -2 | 18 | -1 | -8 | 3 | 1 | nt
O=c1oc2ccccc2c(NCc2ccccc2)c1[N+](=O)[O-] | 2 | 6 | -6 | 0 | 5.8* | 1 | 5.0*
O=C(N/N=C/c1ccc2c(c1)OCO2)c1ccc2c(c1)OCO2 | -3 | -5 | -5 | -2 | 4.7* | 0 | 4
CC(=O)COc1c(-c2ccco2)oc2ccccc2c1=O | 1 | -4 | -5 | 0 | 4.8* | -5 | 4
CC(=C1SC(=S)NC1=O)c1ccc(Cl)c(O)c1 | nt | nt | nt | nt | 2 | nt | nt
COc1ccc(-c2cnnc(N/N=C/c3ccc(O)c(OC)c3)n2)cc1 | -4 | -5 | -14 | 3 | 6.4* | 5 | 6.6*
O=C(NCCN1CCOCC1)c1cc(-c2ccc(F)cc2)nc2ccccc12 | 4 | -21 | -6 | -4 | 0 | -1 | nt
COc1cc(/C=N/Nc2cc(C)nc(NS(=O)(=O)c3ccc(C)cc3)n2)ccc1O | nt | -11 | -8 | 0 | 5.5* | -7 | 5.7*
Cc1cc(=O)[nH]c(N/N=C/c2ccc(Br)s2)n1 | 0 | 1 | -5 | 1 | 5.5* | -2 | 4
COc1ccc2[nH]c(C(=O)N/N=C/c3ccc(OC)c(O)c3)cc2c1 | -3 | 10 | -4 | 5 | 7.5* | 6 | 7.8*
Cc1nc(SCC(=O)N(C)C2CCS(=O)(=O)C2)c(C#N)c(C)c1C (stereo not drawn) | -7 | 1 | -6 | -2 | 0 | -3 | nt
CCN(CC)c1nc(N)c2c(N)n(-c3ccccc3C)c(=S)c(C#N)c2c1C#N | -2 | -3 | -13 | 15 | 8.0* | -80 | 9.3*
CCOC(=O)C1=C(C)OC(N)=C(C#N)C1c1ccsc1 (stereo not drawn) | -4 | 19 | 1 | 3 | nt | 2 | nt
CCOC(=O)C(C)/C(C)=N\Nc1ccc([N+](=O)[O-])cc1[N+](=O)[O-] (stereo not drawn) | -4 | -9 | -4 | 3 | 15* | 10 | 13*
O=C(CN(c1cccc(Cl)c1)S(=O)(=O)c1ccc(Cl)cc1)NCc1ccccn1 | -2 | 7 | -7 | -6 | -1 | 1 | nt
